Experimental findings from PubChem BioAssay are described below.

Calls of active or inactive are those of the source.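 The calls were made as follows, unless noted: active = GFP response above 150% of the DMSO level; inconclusive = fewer than 70 events counted for a yeast strain; inactive = the rest.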

Assay [1] can be described thus: RPL19A-GFP modulators, yeast TOR pathway, confirmation, cell-based, S. cerevisiae, flow cytometry, cherry picks, mother/daughter gates (AID 2270;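 active = GFP response below 50% of the DMSO control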). To be noted: S. cerevisiae RPL19A-GFP strain, 3 h, at 10 µM, stronger effect = lower value, 100 = same GFP as DMSO wells.
Assay [2] is described as follows: LAP4-GFP expression modulators in yeast, confirmation, cell-based, cherry picks, flow cytometry, mother/daughter gates (AID 2271;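 active = GFP response above 150% of the DMSO control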;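 also: ratio of sample to DMSO plate mean so 100% equals DMSO level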). To be noted: S. cerevisiae LAP4-GFP strain, 3 h, at 10 µM, stronger effect = higher value, 100 means same as DMSO control. An outline of the steps: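 Material: Alexa 633-stained baker's yeast GFP-fusion strain; Compound dosing: single test-compound dose, 10 µM final; Incubation: 30 °C, 3 h compound incubation, rotating; Detection: HT flow cytometry, GFP fluorescence channel; Control set: positive rapamycin (400 ng/mL), negative DMSO.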
For orientation: In flow cytometry, cells or beads pass a laser one at a time.

The nature of assay [3]: modulators of MEP2-GFP levels in yeast, confirmation, S. cerevisiae, flow cytometry GFP, cherry picks (AID 2272;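 active = GFP response above 150% of the DMSO control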;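 also: ratio of well signal to plate DMSO mean so 100% equals DMSO level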). To be noted: S. cerevisiae MEP2-GFP strain, 3 h, at 10 µM, stronger effect = higher value.
Assay [4] in a line: AGP1-GFP expression modulators, hit retest, confirmation, cell-based, flow cytometry, S. cerevisiae, cherry picks (AID 2273).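 Also: median GFP channel fluorescence over the whole cell population gate.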 To be noted: S. cerevisiae AGP1-GFP strain, 3 h, at 10 µM.
Assay [5] can be described thus: modulators of CIT2-GFP expression in yeast, confirmation, S. cerevisiae, GFP fusion, cherry picks, mother/daughter gates (AID 2274). Particulars: S. cerevisiae CIT2-GFP strain, flow cytometry, 3 h, at 10 µM, stronger effect = higher value.
The mark [6] stands for this setting: measured here: daughter cell gate.
Where [7] appears, read: measured here: mother cell gate.
Setting [8] is: measured here: daughter cell gate response.
The mark [9] stands for this setting: measured here: mother cell gate response.

Turning to `Cn1ncc(N2CCN(S(=O)(=O)c3ccc(Br)cc3)CC2)c(Cl)c1=O`, the GFP response vs DMSO in assay [1] is 98.2% (inactive); in assay [1] (setting [6]), 97.9%; in assay [1] (setting [7]), 98.7%; in assay [3], 107% (inactive). Besides, the GFP response relative to DMSO in assay [2] was 96.7% (inactive); in assay [2] (setting [8]) it was 96%; in assay [2] (setting [9]), 95.1%. The GFP response, % of DMSO in assay [4] is 99.3% (inactive); in assay [5], 98.3% (inactive); in assay [5] (setting [6]), 101%; in assay [5] (setting [7]), 97.3%.

`COc1ccc(OC(=O)c2cc(S(=O)(=O)N3CCCC3)ccc2Cl)cc1`: the GFP response vs DMSO in assay [1] was 97.6% (inactive); in assay [1] (setting [6]), 96.9%; in assay [1] (setting [7]), 97.2%; in assay [3] it was 98.3% (inactive). Also, the GFP response relative to DMSO in assay [2] was 97.9% (inactive); in assay [2] (setting [8]), 99.2%; in assay [2] (setting [9]), 97.2%. The GFP response, % of DMSO in assay [4] was 94.3% (inactive); in assay [5] it was 101% (inactive); in assay [5] (setting [6]), 103%; in assay [5] (setting [7]), 101%.

Consider `CCOc1cc(C)c(S(=O)(=O)N2CCCC2)cc1C`, for which the GFP response vs DMSO in assay [1] was 90% (inactive); in assay [1] (setting [6]), 83.8%; in assay [1] (setting [7]), 91.1%; in assay [3] it was 92.6% (inactive). Also, the GFP response relative to DMSO in assay [2] was 137% (inactive); in assay [2] (setting [8]), 128%; in assay [2] (setting [9]), 145%. The GFP response, % of DMSO was 94.5% (inactive) in assay [4], 78.5% (inactive) in assay [5], 72.1% in assay [5] (setting [6]) and 80.9% in assay [5] (setting [7]).

Turning to `O=C(O)CCCn1nc(-c2ccccc2)c2ccccc21`, the GFP response vs DMSO is 99% (inactive) in assay [1], 98.4% in assay [1] (setting [6]), 100% in assay [1] (setting [7]) and 103% (inactive) in assay [3]. In addition, the figures for the GFP response relative to DMSO in assay [2], in assay [2] (setting [8]) and in assay [2] (setting [9]) were 112% (inactive), 112% and 111%, respectively. For the same molecule, the GFP response, % of DMSO was 101% (inactive) in assay [4], 103% (inactive) in assay [5], 106% in assay [5] (setting [6]) and 96.8% in assay [5] (setting [7]).

Take `O=C(NCc1ccccc1)c1nc(S(=O)(=O)Cc2ccccc2)ncc1Cl`: the GFP response vs DMSO in assay [1] is 101% (inactive); in assay [1] (setting [6]), 99.2%; in assay [1] (setting [7]), 98.5%; in assay [3], 100% (inactive). Moreover, the GFP response relative to DMSO is 108% (inactive) in assay [2], 108% in assay [2] (setting [8]) and 108% in assay [2] (setting [9]). For the same molecule, the GFP response, % of DMSO in assay [4] is 104% (inactive); in assay [5] it was 96.5% (inactive); in assay [5] (setting [6]), 93.2%; in assay [5] (setting [7]), 98.7%.

With `COc1ccc(OC)c(S(=O)(=O)ON2C(=O)c3ccccc3C2=O)c1`, the GFP response vs DMSO was 105% (inactive) in assay [1], 98.3% in assay [1] (setting [6]), 93.8% in assay [1] (setting [7]) and 114% (inactive) in assay [3]. Further, the GFP response relative to DMSO in assay [2] was 156% (active); in assay [2] (setting [8]), 157%; in assay [2] (setting [9]), 158%. Moreover, the GFP response, % of DMSO in assay [4] was 96.9% (inactive); in assay [5], 102% (inactive); in assay [5] (setting [6]), 119%; in assay [5] (setting [7]), 87.5%.

For `Cc1cc(=O)n2c3c(sc2n1)C(=O)N(Cc1ccccc1)C3=O`, the GFP response vs DMSO in assay [1] is 94.3% (inactive); in assay [1] (setting [6]) it was 94.5%; in assay [1] (setting [7]) it was 94%; in assay [3], 103% (inactive). The GFP response relative to DMSO was 152% (active) in assay [2], 140% in assay [2] (setting [8]) and 161% in assay [2] (setting [9]). The GFP response, % of DMSO is 105% (inactive) in assay [4], 81% (inactive) in assay [5], 87.3% in assay [5] (setting [6]) and 74.8% in assay [5] (setting [7]).

For `CCCn1c(=O)c(C(=O)Nc2ccccc2)c(O)c2ccccc21`, the GFP response vs DMSO in assay [1] is 96.7% (inactive); in assay [1] (setting [6]), 96.4%; in assay [1] (setting [7]), 95.6%; in assay [3], 99.3% (inactive). Besides, the GFP response relative to DMSO in assay [2] was 100% (inactive); in assay [2] (setting [8]) it was 97.5%; in assay [2] (setting [9]), 98.4%. In addition, the GFP response, % of DMSO in assay [4] is 96.6% (inactive); in assay [5] it was 98.6% (inactive); in assay [5] (setting [6]), 95.8%; in assay [5] (setting [7]), 97.1%.

For `Cc1csc(Nc2ccccc2C(F)(F)F)n1`, the GFP response vs DMSO in assay [1] was 96.2% (inactive); in assay [1] (setting [6]), 94.2%; in assay [1] (setting [7]), 95.9%; in assay [3], 101% (inactive). Also, the GFP response relative to DMSO in assay [2] is 105% (inactive); in assay [2] (setting [8]), 104%; in assay [2] (setting [9]), 108%. Further, the GFP response, % of DMSO in assay [4] is 94.3% (inactive); in assay [5], 97.2% (inactive); in assay [5] (setting [6]), 97.6%; in assay [5] (setting [7]) it was 94.9%.
